Data set [1] is classed as in vivo, human.
The test system of data set [2] is R5X4 dual-tropic HIV-1 (strain 89.6). In kind it is cell-based. Conditions: 1μg/ml drug, seven days, n=3. Put shortly: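 Anti-CD3 (1μg/ml plate-bound) plus IL2 (100ng/ml) stimulated CD4 T cells for 48 hrs at 37°C/5%CO2. Cells were infected at MOI 0.1 for 48 hrs with IL2, then 5×10^5 were seeded directly onto mature adipocytes differentiated from 5×10^4 preadipocytes/well. Co-culture ran seven days with IL-2 and drug. Read-out was intracellular p24 by flow cytometry (clone KC57) after viability dye; singlet wells per condition.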

The test system of data set [3] is HIV-infected CD4 T cells. In kind it is cell-based, human. Conditions: 1μg/ml drug, seven days, n=4.
For data set [4], the system named is R5X4 dual-tropic HIV-1 (strain 89.6). In kind it is cell-based. The note with it: seven days, n=4.
On the set-up of data set [5]: species or system rhesus macaques. The note with it: rhesus monkey, in vivo, sc.
Data set [6] deals with R5X4 dual-tropic HIV-1 (strain 89.6). Type of data set: cell-based. The note with it: 0.1-1μg/ml TDF, n=5. In outline: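 Infected CD4 T cells (5×10^5; anti-CD3/IL2-activated, MOI 0.1) were placed in 0.4μm-pore transwells above mature adipocytes in adipocyte maintenance medium. Drug was added to the lower wells just before, with 100ng/ml IL-2, for 6-7 days. Read-out was supernatant p24 by ELISA, reported as percent change relative to untreated. Singlet wells; experiments repeated with different donor cells; mean±sem.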

For data set [7] the test system is unchanged. In kind it is cell-based. The note with it: 0.1-1μg/ml TDF, seven days, n=6.
Data set [8] has the same test system. Type of data set: cell-based. Conditions: 0.1-1μg/ml TDF, seven days, n=6. The source holds these as a separate data set.
Setting [9] is: direct contact co-culture with adipocytes.

The values below come from PMC5955795 (Antiviral research, 2018).

Where a name gives a salt, the structure may show the parent alone. Read-outs that look alike come from different tables or passages of the source.

As for `COC(=O)N[C@H](C(=O)N[C@@H](Cc1ccccc1)[C@@H](O)CN(Cc1ccc(-c2ccccn2)cc1)NC(=O)[C@@H](NC(=O)OC)C(C)(C)C)C(C)(C)C` [atazanavir], in data set [1] (Pt.07), the “intracellular concentration in tissues examined (tissue not specified)” value is listed as “undetectable”.

As for `C[C@H](Cn1cnc2c(N)ncnc21)OCP(=O)(O)O` [tenofovir], the “HIV production (p24+)” value in data set [2] (setting [9]) was 55-60%; in data set [2] (medium alone), 15-16 % p24+. For the same compound, the “CD69+p24+ expression” value is 8-12% in data set [3] (co-culture with adipocytes) and below 2% in data set [3] (medium alone). Besides, the “reduced HIV replication (intracellular p24)” value in data set [4] (1-5μg/ml tenofovir, in the presence of adipocytes) is 5-43%; in data set [4] (1-5μg/ml tenofovir, medium alone), 65-91%.

`Nc1nc(=O)n([C@@H]2CS[C@H](COP(=O)(O)OP(=O)(O)OP(=O)(O)O)O2)cc1F` [FTC-TP]: in data set [5], the “intracellular concentration in PBMC” value is given as 700-1,400 fmol/million cells, the “intracellular concentration in lysates of AT-SVF fractions” value was “undetectable” and the “intracellular concentration in lysates of adipocyte fractions” value is listed as “undetectable”. Besides, in data set [1] (human, in vivo), the concentration in serum is 2,687 ng/ml, the “intracellular concentration in PBMC” value is given as 14,682 fmol/million cells, the “intracellular concentration in lymph node cells” value is 1,053 fmol/million cells and the “intracellular concentration in tissues examined (tissue not specified)” value is reported as “undetectable”. Further, in data set [1] (human, in vivo, sc), the “intracellular concentration in subcutaneous AT-SVF cells” value is 4,459 fmol/million cells and the “intracellular concentration in subcutaneous adipocytes” value was 11 fmol/million cells.

As to `Nc1nc(=O)c2ncn([C@H]3C=C[C@@H](COP(=O)(O)OP(=O)(O)OP(=O)(O)O)C3)c2[nH]1` [CBV-TP], in data set [1] (human, in vivo), the “intracellular concentration in tissues examined (tissue not specified)” value is “undetectable” and the “intracellular concentration in visceral AT-SVF cells” value is “undetectable”.

For the compound `Nc1ccn([C@@H]2CS[C@H](COP(=O)(O)OP(=O)(O)OP(=O)(O)O)O2)c(=O)n1` [3TC-TP], in data set [1] (human, in vivo), the concentration in serum is 37 ng/mL, the “intracellular concentration in tissues examined (tissue not specified)” value is reported as “undetectable” and the “intracellular concentration in visceral AT-SVF cells” value is “undetectable”.

As for `COc1cc2c(cc1Cc1cccc(Cl)c1F)c(=O)c(C(=O)O)cn2[C@H](CO)C(C)C` [elvitegravir], in data set [1] (Pt.05), the “intracellular concentration in PBMC” value was “undetectable” and the “intracellular concentration in subcutaneous AT-SVF cells” value came out at 339 fmol/million cells.

In the case of `C[C@@H](Cn1cnc2c(N)ncnc21)OCP(=O)(O)OP(=O)(O)OP(=O)(O)O` [TFV-DP], in data set [5], the “intracellular concentration in PBMC” value was 80-770 fmol/million cells, the “intracellular concentration in lysates of AT-SVF fractions” value is given as “undetectable” and the “intracellular concentration in lysates of adipocyte fractions” value is “undetectable”. Besides, in data set [1] (human, in vivo), the concentration in serum turned out to be 246 ng/mL, the “intracellular concentration in PBMC” value came out at 633 fmol/million cells and the “intracellular concentration in tissues examined (tissue not specified)” value was “undetectable”. Moreover, in data set [1] (human, in vivo, sc), the “intracellular concentration in subcutaneous AT-SVF cells” value stood at 724 fmol/million cells and the “intracellular concentration in subcutaneous adipocytes” value amounted to 7 fmol/million cells.

For the compound `C[C@@H]1CCO[C@H]2Cn3cc(C(=O)NCc4ccc(F)cc4F)c(=O)c(O)c3C(=O)N12` [dolutegravir], the “intracellular concentration in visceral AT-SVF cells” value in data set [1] (Pt.01) is on record as “undetectable”. Further, in data set [1] (Pt.03), the “intracellular concentration in lymph node cells” value worked out at 793 fmol/million cells, the “intracellular concentration in subcutaneous AT-SVF cells” value is on record as 129 fmol/million cells and the “intracellular concentration in subcutaneous adipocytes” value is on record as 151 fmol/million cells. In addition, in data set [1] (Pt.04), the “intracellular concentration in lymph node cells” value stood at 749 fmol/million cells, the “intracellular concentration in subcutaneous AT-SVF cells” value was 1,439 fmol/million cells and the “intracellular concentration in subcutaneous adipocytes” value was found to be 382 fmol/million cells. In addition, the “intracellular concentration in subcutaneous AT-SVF cells” value in data set [1] (Pt.07) was found to be 4 fmol/million cells. Besides, in data set [1] (Pt.08), the concentration in serum is recorded as 1,324 ng/ml, the “intracellular concentration in PBMC” value was 46 fmol/million cells, the “intracellular concentration in lymph node cells” value worked out at 17 fmol/million cells and the “intracellular concentration in subcutaneous AT-SVF cells” value was 449 fmol/million cells. Moreover, the “intracellular concentration in subcutaneous adipocytes” value in data set [1] (Pt.08) is listed as 363 fmol/million cells.

In the case of `CC(C)c1nc(CN(C)C(=O)N[C@H](C(=O)N[C@@H](Cc2ccccc2)C[C@H](O)[C@H](Cc2ccccc2)NC(=O)OCc2cncs2)C(C)C)cs1` [ritonavir], the “intracellular concentration in tissues examined (tissue not specified)” value in data set [1] (Pt.07) is listed as “undetectable”.

Consider `Cc1ccnc2c1NC(=O)c1cccnc1N2C1CC1` [nevirapine], for which the “intracellular concentration in visceral adipocytes” value in data set [1] (Pt.06) came out at 139 fmol/million cells.

For the compound `CC(C)OC(=O)[C@H](C)N[P@](=O)(CO[C@H](C)Cn1cnc2c(N)ncnc21)Oc1ccccc1` [TAF, tenofovir alafenamide], the “CD69+p24+ expression” value is reported as 8-12% in data set [3] (co-culture with adipocytes) and below 2% in data set [3] (medium alone). Also, the “reduced HIV replication (intracellular p24)” value in data set [4] (0.1-1μg/ml TAF, in the presence of adipocytes) is listed as 1-64%; in data set [4] (0.1-1μg/ml TAF, medium alone), 40-98%.

Turning to `CC(C)OC(=O)OCOP(=O)(CO[C@H](C)Cn1cnc2c(N)ncnc21)OCOC(=O)OC(C)C` [TDF, tenofovir disoproxil fumarate], the “reduced HIV replication (extracellular p24 by ELISA)” value in data set [6] (in the presence of adipocytes) is recorded as 4-41%; in data set [6] (medium alone), 57-85%. For the same compound, the “HIV production (p24+)” value in data set [2] (setting [9]) is 55-60%; in data set [2] (medium alone), 15-16 % p24+. Also, in data set [7], the “effect of Caco-2 cells on antiviral activity” value is “neither preadipocytes or Caco-2 cells significantly affected”. Moreover, the “effect of preadipocytes on antiviral activity” value in data set [8] is given as “neither preadipocytes or Caco-2 cells significantly affected”. In addition, the “CD69+p24+ expression” value in data set [3] (co-culture with adipocytes) is 8-12%; in data set [3] (medium alone) it was below 2%. The “reduced HIV replication (intracellular p24)” value is 15-38% in data set [4] (0.5-2μg/ml TDF, in the presence of adipocytes) and 60-95% in data set [4] (0.5-2μg/ml TDF, medium alone).

On to `Nc1nc(NC2CC2)c2ncn([C@H]3C=C[C@@H](CO)C3)c2n1` [abacavir], for which, in data set [1] (Pt.06), the “intracellular concentration in lymph node cells” value was “undetectable” and the “intracellular concentration in visceral adipocytes” value is recorded as “undetectable”.
